# Screening data (PubChem)
# EBV gp42 inh: blocks Epstein-Barr virus glycoprotein 42 binding. 220,000 tested, 0.42% active. Q1HVG2. inhibition, % (tested at 21.74 µM). AID 1085. Fluorescence polarization binding assay, mP read-out; in the data active = inhibition above about 50%
# Keap1 Nrf2 FP: inhibitors of human Keap1-Nrf2 protein-protein interaction; 340,000 tested, 0.15% active; Keap1 Kelch-Nrf2 peptide fluorescence polarization, 1536-well; inhibition, % at 9.4 µM; Q14145; in the data active = inhibition above about 12%; inconclusive = no clear call, values can overlap the other calls; inactive = below about 7.3%;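 also: human Keap1 Kelch domain with fluorescein labeled Nrf2 9mer peptide probe; 0% = neutral control wells and 100% = peptide positive control; higher means more block of Keap1 binding to Nrf2 peptide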
# T cell modulator: modulates CD8 T cell binding to vesicles | 330,000 tested, 0.068% active | 2C CD8+ T cell-vesicle binding, flow cytometry; stronger effect = lower value | response (vesicle binding), % at 7 µM;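 active = response, share of CD8 T cells binding vesicles, and their 90th percentile fluorescence all below set limits, cut at about 80% in these data, passing the limit was not always enough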;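 also: values below 100% mean blocked vesicle binding to the CD8+ T cells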
#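 material = purified 2C TCR transgenic mouse naive CD8+ T cells | controls = Unloaded micro-vesicles (low), QL9 vesicles with 0.7% DMSO (high) | detection = cytometric PE anti-B7-1 and Alexa647 anti-CD8 signals after 1% paraformaldehyde fixation | incubation = binding step 1.5 h, 37 °C, antibody labelling 20 min, ice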
# GRK2 inh: human GRK2 inhibition via aptamer displacement; bead flow cytometry, FAM-aptamer displacement from GRK2; 330,000 tested, 0.59% active; P25098; inhibition of aptamer binding, % at 10 µM;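 active = inhibition of aptamer binding above 40%, roughly 3 SD of noise, on plates passing a quality check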;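 also: median bead fluorescence of bound FAM aptamer so fluorescent compounds give negative values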
# Target sequence (P25098 whole entry, looked up): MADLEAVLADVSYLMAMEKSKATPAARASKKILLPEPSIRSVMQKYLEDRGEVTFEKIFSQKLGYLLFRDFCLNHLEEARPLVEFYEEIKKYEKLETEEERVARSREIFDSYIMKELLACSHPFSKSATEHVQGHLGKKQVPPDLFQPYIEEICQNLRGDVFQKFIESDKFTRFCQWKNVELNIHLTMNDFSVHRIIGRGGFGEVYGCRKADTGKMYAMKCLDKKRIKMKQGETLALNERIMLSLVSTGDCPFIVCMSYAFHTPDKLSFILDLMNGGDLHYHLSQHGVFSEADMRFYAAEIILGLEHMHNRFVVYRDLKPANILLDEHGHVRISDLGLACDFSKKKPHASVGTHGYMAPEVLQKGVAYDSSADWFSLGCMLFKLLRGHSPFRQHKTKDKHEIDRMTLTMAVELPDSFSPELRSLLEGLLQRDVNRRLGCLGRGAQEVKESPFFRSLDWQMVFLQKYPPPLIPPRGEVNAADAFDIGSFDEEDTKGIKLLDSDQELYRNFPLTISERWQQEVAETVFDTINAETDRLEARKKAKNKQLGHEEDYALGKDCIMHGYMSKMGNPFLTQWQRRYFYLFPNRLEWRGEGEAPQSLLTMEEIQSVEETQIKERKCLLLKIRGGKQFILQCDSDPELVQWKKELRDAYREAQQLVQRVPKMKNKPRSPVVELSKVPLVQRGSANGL
# C-LANA FP: KSHV C-LANA DNA binding inhibition | 340,000 tested, 0.078% active | MBP-C-LANA/FAM-LBS DNA binding, fluorescence polarization | inhibition, % at 9 µM;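 active = highest replicate inhibition at or above 60% at 9 µM, even if other replicates fall short; inactive = all replicates below 60% inhibition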;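 also: 0% = neutral control wells and 100% = 4 µM acridine orange control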
# MEX-5 binding: C. elegans MEX-5 TCR-2 RNA binding activity | Q9XUB2 | MEX-5/FITC-TCR2 RNA binding, fluorescence polarization; stronger effect = lower value | activity score (negative = inhibition of binding), % at 10 µM | 300,000 tested, 0.38% active | AID 1832;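 active = inhibition past about -25% in most replicates, and total fluorescence under double the plate's negative control median, limit read from the data; inconclusive = replicates evenly split on the limit, or fluorescence at least double controls; inactive = too little inhibition in most replicates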;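 also: 0% = DMSO and -100% = 5 µM competing unlabeled TCR2 RNA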
# * marks the source's active call; other numbers are inactive results; i = inactive; ? = inconclusive; · = not tested or not shown. In the library only some 1.3% were active in any assay of this set; here they are far more common.
SMILES,EBV gp42 inh,Keap1 Nrf2 FP,T cell modulator,GRK2 inh,C-LANA FP,MEX-5 binding
O=C(NCC(=O)N(c1ccccc1)C(C(=O)NC1CCCC1)c1ccncc1)c1cccs1 (stereo unspecified),·,-5,365,0,3,2
COc1ccc(CN2CCC(=O)N([C@H](CO)CC(C)C)CC2)cc1OC,·,-4,416,0,0,-3
COc1ccccc1CN(C)C(=O)c1ccc(S(=O)(=O)NCc2ccco2)cc1,·,-6,270,44*,0,·
C#CCOCCOCCOCCNc1nc(N2CCN(C(=O)[C@H](CO)n3cc([C@@H](N)C(C)C)nn3)CC2)nc(N2CCN(C(=O)[C@H](CCCCN)n3cc([C@@H](N)[C@H](C)CC)nn3)CC2)n1,·,-7,210,0,-4,·
CCCCNS(=O)(=O)c1ccc(OCC(=O)OC)cc1,-6,-6,6.7*,1,0,3
Cc1cc(-c2n[nH]c(=S)n2/N=C/c2ccc(C)o2)n[nH]1,-1,-2,464,1,1,-2
CN(C)c1ccc(O)c2c1CC1CC3[C@@H](N(C)C)C(=O)C(C(N)=O)=C(O)[C@]3(O)C(=O)C1=C2O (stereo partly specified),-3,5,510,9,77*,-14
CCOC(=O)c1c(Nc2ccccc2N)cc(C)nc1C,81*,3,421,2,-2,·
c1ccc2c(COn3nnc4ccccc43)cccc2c1,4,-2,341,1,2,-2
Cc1ccc2nc3sc(C(=O)N4CCCc5ccccc54)c(N)c3cc2c1,46,-2,602,2,3,-35*
CCC1=NN2C(=N)/C(=C\c3ccc(SCc4ccco4)o3)C(=O)N=C2S1,-8,-7,262,5,10,-32*
Cc1c(C(=O)NNc2c(Cl)cccc2Cl)n(C)oc1=O,-8,5,628,1,-1,-2
CCN1/C(=C2/SC(=S)N(NC(C)=O)C2=O)Sc2ccc(Cl)cc21,·,-4,196,1,9,-17
COc1ccc(CNS(=O)(=O)CCNCCc2ccccc2)cc1,·,2,·,·,2,·
C/C(=N/Nc1ccc(C(=O)O)cc1)c1ccc(O)c(O)c1O,-7,-3,214,9,0,-41*
N#C/C(=C\c1c[nH]c2ccc(Br)cc12)c1ccccn1,·,-6,165,2,-1,-3
O=C1N=c2ccc([N+](=O)[O-])cc2=C1c1sc(=O)[nH]c1O,·,1,181,1,1,-59*
Cc1cc(/C=N/NC(N)=S)c(O)c(/C=N/NC(N)=S)c1,147*,0,167,0,32,-4
CCOC(=O)c1cc(-c2ccccc2)sc1NC(=O)C(C)OC(=O)c1cccnc1Cl (stereo unspecified),3,-3,409,100*,-2,2
CC(C)CN(C(=O)COC(=O)CCCc1nc2ccccc2s1)c1c(N)n(Cc2ccccc2)c(=O)[nH]c1=O,·,1,217,1,1,-1
CN1C=CC2=C(C#N)C(N)C(C#N)(C#N)C(c3ccccc3)C2C1 (stereo unspecified),63*,10,940,0,41,?
Cn1c(CNC(=O)c2ccc(Cl)cc2)nnc1SCC(=O)N1CCOCC1,·,0,236,4,4,1
O=C1N=c2ccccc2=C1c1sc(=O)[nH]c1O,-11,·,285,3,·,-13
CCN(CC)CCCNc1ccc2ncn3c4ccc(O)cc4c(=O)c1c23,·,108*,·,·,147*,·
NC(=O)c1ccsc1N,9,·,206,2,·,-35*
SMILES,EBV gp42 inh,Keap1 Nrf2 FP,T cell modulator,GRK2 inh,C-LANA FP,MEX-5 binding
CC(C)c1ccc(NC(=O)c2cccc(NC3=NC4CS(=O)(=O)CC4S3)c2)cc1 (stereo unspecified),·,0,231,0,1,-5
O=C1C=C(N2CCN(c3ccccn3)CC2)C(=O)c2c(O)ccc(O)c21,·,-3,·,·,1,·
Cc1ccc(CNC(=O)c2ccc(-n3cccc3)cc2)cc1,51*,-2,·,·,3,0
COc1ccc2c(-c3ccccc3)cc(SCC(N)=O)nc2c1,-16,-3,295,0,4,-33*
N#CC1=C(N)C(C#N)(C#N)C(c2cccnc2)C2COCC=C12 (stereo unspecified),3,-3,296,0,3,-26*
CN(C(=O)COC(=O)c1cc(NS(=O)(=O)c2cc([N+](=O)[O-])ccc2Cl)ccc1O)C1CCCCC1,1,-1,268,0,1,-1
CCN(CC)CCNC(=O)c1ccc(NC(=O)c2ccc(C(=O)c3ccccc3)cc2)cc1,·,-1,76*,0,-1,3
Cc1cc(/C=C2\NC(=O)NC2=O)c(C)n1-c1cccnc1,-10,·,393,3,·,-3
O=C(NCCCO)Nc1ccc2nc(-c3ccco3)c(-c3ccco3)nc2c1,67*,·,380,40,·,·
Cc1ccc(N=C2NC(=O)/C(=C/c3cn(C)c4ccccc34)S2)cc1C,82*,-6,213,3,1,·
COc1ccc(C2CC(=O)C(C=NCCCO)=C(O)C2)cc1 (stereo unspecified),·,5,763,0,9,-27*
Cc1ccc(C(OCC(O)CN2CCCCC2CO)c2ccccc2)cc1 (stereo unspecified),-7,-1,161,0,0,-2
C=CCn1c(SC(C)C(=O)NCCC2=CCCCC2)nc2ccccc2c1=O (stereo unspecified),0,3,314,0,2,2
CC(/C=C/c1ccc(C)o1)=C\C(=O)O,-13,1,66*,2,1,-1
Cn1c(=O)c2nc3ccccc3nc2n(C)c1=O,1,-2,245,1,0,-5
CN1CCC(=C2c3ccccc3C(O)c3ccccc32)CC1 (stereo unspecified),-18,-7,277,0,0,0
CNc1c(N)n(Cc2ccccc2)c(=O)[nH]c1=O,50*,8,156,0,28,-32*
Cc1ccc(-c2nc(C=Nc3ccc(O)cc3)c(O)o2)cc1,30,6,·,·,18,-37*
COc1ccc(Nc2nc(=O)c3cc([N+](=O)[O-])ccc3s2)cc1,61*,0,·,·,-2,1
Cc1ccc(S(=O)(=O)CCSc2nc(C)cc(C(F)(F)F)c2C#N)cc1,-103,-18,256,4,-7,-54*
N#Cc1c(NC(=O)/C=C/C(=O)O)sc2c1CCN(Cc1ccccc1)C2,·,-5,385,4,5,-29*
Cc1cc(C(=O)COc2cccc3cccnc23)c(C)n1C,11,24*,428,1,38,-3
